Values belong to the molecule of their own block, whether it stands above or below them. No end group written: not given here. Me2 = α-N-dimethylated N-terminal residue
How the values were obtained:
human NRMT1 (human) = human NRMT1 (human) (UniProt Q9BV86); experiment: thermofluor shift assay
human NRMT1 [1] = molecular target: T1, human NRMT1 (Homo sapiens, UniProt Q9BV86); experiment: Thermofluor shift assay; type: binding; details: CENP-A (1-9) peptides, 360 μM; 1 mg/mL NRMT1, 180 μM SAH, pH 8.0
T1 sequence (Q9BV86 1-223): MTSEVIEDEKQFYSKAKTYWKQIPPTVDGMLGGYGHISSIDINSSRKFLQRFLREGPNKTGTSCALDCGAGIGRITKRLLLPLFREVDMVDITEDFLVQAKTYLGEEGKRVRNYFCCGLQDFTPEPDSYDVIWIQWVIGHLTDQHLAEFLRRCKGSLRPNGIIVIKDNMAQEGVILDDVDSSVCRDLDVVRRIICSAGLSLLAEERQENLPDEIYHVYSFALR

human NRMT1 [2] = molecular target: T1, human NRMT1; experiment: MALDI-TOF MS-based methylation assay of native and mutant CENP-A; type: biochemical; details: 5 h incubation, CENP-A (1-9) peptides
Summary of the method: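 Recombinant His-tagged human NRMT1, expressed in E. coli and purified, incubated 5 h with native or mutant CENP-A peptides. Methylated products detected by MALDI-TOF mass spectrometry. Abundance of each methylation state scored semi-quantitatively (full or half abundance levels); products not detected are recorded as ND.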

human NRMT1 [3] = molecular target: T1, human NRMT1; details: ref Okada et al. 2007; Tooley et al. 2010; Bailey et al. 2013; cited from earlier work
human NRMT1 [4] = molecular target: T1, human NRMT1; experiment: Histone peptide methylation profiling by NRMT1; type: biochemical; details: nine-residue N-terminal histone peptides; MALDI-TOF MS
Summary of the method: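 Wild-type human NRMT1, produced recombinantly in E. coli and purified as a His-tagged protein, incubated with native or mutant peptide substrates for 5 h. Methylated products detected by MALDI-TOF MS and scored semi-quantitatively by relative abundance of each methylation state (full or half abundance), with not-detected products recorded as ND.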

human NRMT1 D180N = molecular target: T2, human NRMT1 D180N (human, UniProt Q9BV86 1-223, D180N); experiment: cell-based or functional assay
T2 sequence: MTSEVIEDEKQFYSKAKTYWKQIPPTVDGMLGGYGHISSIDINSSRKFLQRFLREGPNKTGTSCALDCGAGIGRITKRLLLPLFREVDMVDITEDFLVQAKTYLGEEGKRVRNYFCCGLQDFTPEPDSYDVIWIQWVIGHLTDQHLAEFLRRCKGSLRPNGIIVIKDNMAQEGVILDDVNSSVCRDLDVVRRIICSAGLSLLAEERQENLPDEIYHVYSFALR

human NRMT1 [5] = molecular target: T3, human NRMT1 (human, UniProt Q9BV86 1-223); experiment: thermofluor shift assay
T3 sequence (looked up): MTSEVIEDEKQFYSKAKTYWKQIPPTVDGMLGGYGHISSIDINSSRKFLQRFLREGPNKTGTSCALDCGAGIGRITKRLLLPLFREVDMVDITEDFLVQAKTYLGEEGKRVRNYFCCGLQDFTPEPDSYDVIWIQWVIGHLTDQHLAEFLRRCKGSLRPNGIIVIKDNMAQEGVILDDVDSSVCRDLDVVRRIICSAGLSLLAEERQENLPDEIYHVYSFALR

human NRMT1 [6] = molecular target: T3, human NRMT1; experiment: ITC

Molecule: (G1A)PRRRSRKP
- Tm increase (stabilization) compared with NRMT1-SAH binary complex (human NRMT1 [1]): 1.5 °C
- methylation capacity / state preference, in words (human NRMT1 [2]): full state

Molecule: myosin light chain 3: reported NRMT1 substrate protein
- reported NRMT1 substrate, in words (human NRMT1 [3]): reported NRMT1 substrates

Molecule: (G1P)PRRRSRKP
- Tm increase (stabilization) compared with NRMT1-SAH binary complex (human NRMT1 [1]): 5.5 °C
- methylation capacity / state preference, in words (human NRMT1 [2]): full state

B1: myosin light chain 2: reported NRMT1 substrate protein (protein, UniProt P10916 2-166, looked up)
Myosin regulatory light chain …: APKKAKKRAGGANSNVFSMFEQTQIQEFKEAFTIMDQNRDGFIDKNDLRDTFAALGRVNVKNEEIDEMIKEAPGPINFTVFLTMFGEKLKGADPEETILNAFKVFDPEGKGVLKADYVREMLTTQAERFSKEEVDQMFAAFPPDVTGNLDYKNLVHIITHGEEKD
- reported NRMT1 substrate, in words (human NRMT1 [3]): reported NRMT1 substrates

B2: regulator of chromosome condensation 1 (RCC1): reported NRMT1 substrate protein (protein, UniProt P18754 2-421, looked up)
Regulator of chromosome …: SPKRIAKRRSPPADAIPKSKKVKVSHRSHSTEPGLVLTLGQGDVGQLGLGENVMERKKPALVSIPEDVVQAEAGGMHTVCLSKSGQVYSFGCNDEGALGRDTSVEGSEMVPGKVELQEKVVQVSAGDSHTAALTDDGRVFLWGSFRDNNGVIGLLEPMKKSMVPVQVQLDVPVVKVASGNDHLVMLTADGDLYTLGCGEQGQLGRVPELFANRGGRQGLERLLVPKCVMLKSRGSRGHVRFQDAFCGAYFTFAISHEGHVYGFGLSNYHQLGTPGTESCFIPQNLTSFKNSTKSWVGFSGGQHHTVCMDSEGKAYSLGRAEYGRLGLGEGAEEKSIPTLISRLPAVSSVACGASVGYAVTKDGRVFAWGMGTNYQLGTGQDEDAWSPVEMMGKQLENRVVLSVSSGGQHTVLLVKDKEQS
- reported NRMT1 substrate, in words (human NRMT1 [3]): reported NRMT1 substrates

B3: CENP-B: reported NRMT1 substrate protein (protein, UniProt P07199 2-599, looked up)
Major centromere autoantigen B: GPKRRQLTFREKSRIIQEVEENPDLRKGEIARRFNIPPSTLSTILKNKRAILASERKYGVASTCRKTNKLSPYDKLEGLLIAWFQQIRAAGLPVKGIILKEKALRIAEELGMDDFTASNGWLDRFRRRHGVVSCSGVARARARNAAPRTPAAPASPAAVPSEGSGGSTTGWRAREEQPPSVAEGYASQDVFSATETSLWYDFLPDQAAGLCGGDGRPRQATQRLSVLLCANADGSEKLPPLVAGKSAKPRAGQAGLPCDYTANSKGGVTTQALAKYLKALDTRMAAESRRVLLLAGRLAAQSLDTSGLRHVQLAFFPPGTVHPLERGVVQQVKGHYRQAMLLKAMAALEGQDPSGLQLGLTEALHFVAAAWQAVEPSDIAACFREAGFGGGPNATITTSLKSEGEEEEEEEEEEEEEEGEGEEEEEEGEEEEEEGGEGEELGEEEEVEEEGDVDSDEEEEEDEESSSEGLEAEDWAQGVVEAGGSFGAYGAQEEAQCPTLHFLEGGEDSDSDSEEEDDEEEDDEDEDDDDDEEDGDEVPVPSFGEAMAYFAMVKRYLTSFPIDDRVQSHILHLEHDLVHVTRKNHARQAGVRGLGHQS
- reported NRMT1 substrate, in words (human NRMT1 [3]): reported NRMT1 substrates

B4: kelch-like protein 31: reported NRMT1 substrate protein (protein, UniProt Q9H511 2-634, looked up)
Kelch-like protein 31: APKKKIVKKNKGDINEMTIIVEDSPLNKLNALNGLLEGGNGLSCISSELTDASYGPNLLEGLSKMRQENFLCDLVIGTKTKSFDVHKSVMASCSEYFYNILKKDPSIQRVDLNDISPLGLATVIAYAYTGKLTLSLYTIGSIISAAVYLQIHTLVKMCSDFLIREMSVENCMYVVNIAETYSLKNAKAAAQKFIRDNFLEFAESDQFMKLTFEQINELLIDDDLQLPSEIVAFQIAMKWLEFDQKRVKYAADLLSNIRFGTISAQDLVNYVQSVPRMMQDADCHRLLVDAMNYHLLPYHQNTLQSRRTRIRGGCRVLVTVGGRPGLTEKSLSRDILYRDPENGWSKLTEMPAKSFNQCVAVMDGFLYVAGGEDQNDARNQAKHAVSNFCRYDPRFNTWIHLASMNQKRTHFSLSVFNGLVYAAGGRNAEGSLASLECYVPSTNQWQPKTPLEVARCCHASAVADGRVLVTGGYIANAYSRSVCAYDPASDSWQELPNLSTPRGWHCAVTLSDRVYVMGGSQLGPRGERVDVLTVECYSPATGQWSYAAPLQVGVSTAGVSALHGRAYLVGGWNEGEKKYKKCIQCFSPELNEWTEDDELPEATVGVSCCTLSMPNNVTRESRASSVSSVPVSI
- reported NRMT1 substrate, in words (human NRMT1 [3]): reported NRMT1 substrates

B5: retinoblastoma protein: reported NRMT1 substrate protein (protein, UniProt P06400 2-928, looked up)
Retinoblastoma-associated …: PPKTPRKTAATAAAAAAEPPAPPPPPPPEEDPEQDSGPEDLPLVRLEFEETEEPDFTALCQKLKIPDHVRERAWLTWEKVSSVDGVLGGYIQKKKELWGICIFIAAVDLDEMSFTFTELQKNIEISVHKFFNLLKEIDTSTKVDNAMSRLLKKYDVLFALFSKLERTCELIYLTQPSSSISTEINSALVLKVSWITFLLAKGEVLQMEDDLVISFQLMLCVLDYFIKLSPPMLLKEPYKTAVIPINGSPRTPRRGQNRSARIAKQLENDTRIIEVLCKEHECNIDEVKNVYFKNFIPFMNSLGLVTSNGLPEVENLSKRYEEIYLKNKDLDARLFLDHDKTLQTDSIDSFETQRTPRKSNLDEEVNVIPPHTPVRTVMNTIQQLMMILNSASDQPSENLISYFNNCTVNPKESILKRVKDIGYIFKEKFAKAVGQGCVEIGSQRYKLGVRLYYRVMESMLKSEEERLSIQNFSKLLNDNIFHMSLLACALEVVMATYSRSTSQNLDSGTDLSFPWILNVLNLKAFDFYKVIESFIKAEGNLTREMIKHLERCEHRIMESLAWLSDSPLFDLIKQSKDREGPTDHLESACPLNLPLQNNHTAADMYLSPVRSPKKKGSTTRVNSTANAETQATSAFQTQKPLKSTSLSLFYKKVYRLAYLRLNTLCERLLSEHPELEHIIWTLFQHTLQNEYELMRDRHLDQIMMCSMYGICKVKNIDLKFKIIVTAYKDLPHAVQETFKRVLIKEEEYDSIIVFYNSVFMQRLKTNILQYASTRPPTLSPIPHIPRSPYKFPSSPLRIPGGNIYISPLKSPYKISEGLPTPTKMTPRSRILVSIGESFGTSEKFQKINQMVCNSDRVLKRSAEGSNPPKPLKKLRFDIEGSDEADGSKHLPGESKFQQKLAEMTSTRTRMQKQKMNDSMDTSNKEEK
- reported NRMT1 substrate, in words (human NRMT1 [3]): reported NRMT1 substrates

Now from value to molecule, other results behind:

- Tm of the NRMT1–CENP-A complex (human NRMT1 (human)): 50 °C
Molecule: α-N-trimethylated CENP-A peptide

- Tm increase (stabilization) compared with NRMT1-SAH binary complex (human NRMT1 [1]): 3 °C
Molecule: (G1S)PRRRSRKP
- methylation capacity / state preference, in words (human NRMT1 [2]): α-N-monomethylation being the major product form

- Tm of the NRMT1–CENP-A complex (human NRMT1 (human)): 49 °C
Molecule: α-N-monomethylated CENP-A peptide

- methylation by NRMT1, in words (human NRMT1 [4]): dimethylation
Molecule: PPKTSGKAA [DmH2B (fruit fly)]

- in vitro methylation assay of CENP-A, drop of activity against wild-type enzyme (human NRMT1 D180N): ~4 fold
Molecule: GPRRRSRKP [CENP-A (1–9) peptide, unmodified]

- Kd (human NRMT1 [6]): 0.39 µM
- dH (human NRMT1 [6]): -49.4 kJ/mol
Molecule: Me2-GPRRRSRKP [α-N-dimethylated CENP-A (1–9) peptide]
- Tm of the NRMT1–CENP-A complex (human NRMT1 [5]): 52.5 °C
